The RNAGym collection of RNA variant scans (doi:10.1126/science.aae0568)
This sample holds only a part of the variants without activity.

B1: tRNA (parent)
chain: GUUCCGUUGGCGUAAUGGUAACGCGUCUCCCUCCUAAGGAGAAGACUGCGGGUUCGAGUCCCGUACGGAACG

Variants of: B1
Assay: yeast fitness relative to wild type (ratio to wild type); higher = fitter; tRNA-Arg(CCU), competitive growth, 37 C, YPD
How it was run: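 Start and end populations of a pooled competition were compared by 100-nucleotide paired-end sequencing of gene amplicons. The Saccharomyces cerevisiae strains carried tRNA-Arg(CCU) gene variants at the native genomic locus, synthesised with a 3% per-site mutation rate at 69 sites, and competed in YPD at 37°C for 24 hours in six parallel replicates. Darwinian fitness relative to wild type was based on the change in genotype frequencies. Genotypes required ≥ 100 starting reads, and estimates < 0.5 were set to 0.5.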

First: A42U U47C C62U
Second: A42U U53C
The yeast fitness of the first is lower: 0.628 for the first, 0.732 for the second.

First: A43C A45G G58C
Second: A43C A45U C61A C62U C66U
The yeast fitness of the first is higher: 0.685 for the first, no more than 0.5 for the second.

Going from A43C A69C to A43C A69U, the yeast fitness rises from 1.04 to 1.12.

Compared with A43C A70G, A43C C46A G48C G63A is lower in yeast fitness: 1.05 for the first, 0.62 for the second.

First: A43C C46U
Second: A43C C49A A65C
The yeast fitness of the first is higher: 1.03 for the first, no more than 0.5 for the second.

Compared with A43C C49G A57G, A43C C49U is higher in yeast fitness: 0.591 for the first, 0.964 for the second.

Going from A43C C61G to A43C C62A A69C, the yeast fitness falls from 0.66 to 0.633.

Compared with A43C C62G, A43C C66U is higher in yeast fitness: 0.76 for the first, 0.948 for the second.

First: A43C G44A U59A
Second: A43C G44C C55G C62U C66U
The yeast fitness of the first is higher: 0.593 for the first, no more than 0.5 for the second.

Going from A43C G48A G58C to A43C G56A, the yeast fitness rises from 0.689 to 0.949.

First: A43C G56A C61A
Second: A43C G58A
The yeast fitness of the first is lower: 0.525 for the first, 0.944 for the second.

Compared with A43C G63U, A43C G67A is higher in yeast fitness: 0.638 for the first, 0.685 for the second.

Going from A43C G67C to A43C G68U, the yeast fitness rises from 0.867 to 0.868.

Compared with A43C U47A, A43C U53A is lower in yeast fitness: 0.732 for the first, 0.662 for the second.

First: A43C U64C A70C
Second: A43C U64G
The yeast fitness of the first is higher: 0.989 for the first, 0.618 for the second.

Going from A43G A45G A70G to A43G A57G, the yeast fitness rises from 0.532 to 0.924.

Going from A43G C60G to A43G C60U C62U C66U A70C, the yeast fitness falls from 0.734 to no more than 0.5.

First: A43G C66G
Second: A43G C66U
The yeast fitness of the first is lower: 0.699 for the first, 0.887 for the second.

Going from A43G G50C to A43G G51A A69C, the yeast fitness falls from 0.728 to no more than 0.5.

First: A43G G56A C66U G68U
Second: A43G G58C
The yeast fitness of the first is lower: 0.557 for the first, 0.855 for the second.

First: A43G G68A
Second: A43G U47C A65U
The yeast fitness of the first is higher: 0.873 for the first, 0.668 for the second.

Going from A43G U53C C55U to A43U A65G, the yeast fitness rises from 0.561 to 1.01.

Compared with A43U C46A A65C, A43U C49G A69C is lower in yeast fitness: 0.688 for the first, 0.512 for the second.

Going from A43U C49G C55G to A43U C55A A65U, the yeast fitness falls from 0.988 to 0.515.

First: A43U C55A A65U A70G
Second: A43U C61A
The yeast fitness of the first is lower: 0.56 for the first, 0.764 for the second.

Compared with A43U C62A A65U C66U, A43U C66A is higher in yeast fitness: no more than 0.5 for the first, 0.619 for the second.

Going from A43U G44A C46A to A43U G50A G52U A69C, the yeast fitness falls from 0.654 to no more than 0.5.

Compared with A43U G50C A65C, A43U G51A is higher in yeast fitness: 0.556 for the first, 1 for the second.

First: A43U G51C A57C C60G G67A
Second: A43U G51C C61G
The yeast fitness of the first is higher: 0.663 for the first, 0.593 for the second.

Compared with A43U G56A A57G, A43U G56A C66G is lower in yeast fitness: 0.691 for the first, 0.553 for the second.

First: A43U G56C
Second: A43U G56C C61A
The yeast fitness of the first is higher: 0.702 for the first, no more than 0.5 for the second.

Compared with A43U G63C A70U, A43U U47C C55A is lower in yeast fitness: 0.54 for the first, no more than 0.5 for the second.

First: A43U U47C C55G
Second: A43U U54A
The yeast fitness of the first is lower: no more than 0.5 for the first, 0.683 for the second.

First: A43U U54C
Second: A43U U59C
The yeast fitness of the first is lower: 0.92 for the first, 1.02 for the second.

Going from G44A A45G G51C to G44A A57G, the yeast fitness rises from no more than 0.5 to 0.688.

First: G44A A57U C66U
Second: G44A C46U A69C
The yeast fitness of the first is lower: 0.547 for the first, 0.996 for the second.

Compared with G44A C49G A65U, G44A C49G A70U is lower in yeast fitness: 0.547 for the first, no more than 0.5 for the second.

Compared with G44A C60U C62G, G44A G50C A70G is lower in yeast fitness: 0.596 for the first, 0.537 for the second.

First: G44A G56C
Second: G44A G58C C66U
The yeast fitness of the first is lower: 0.585 for the first, 0.667 for the second.

Compared with G44A G68A, G44A U47C is higher in yeast fitness: 0.802 for the first, 0.979 for the second.

Compared with G44C A45G, G44C A65U is lower in yeast fitness: 0.958 for the first, 0.873 for the second.

Variant G44C A69C has a yeast fitness of 0.85.
